# According to ChEMBL document CHEMBL3526081 (Drug Metab Dispos, 2011):
# Experiments:
# Liver microsome [1] = assay: Drug level in human liver microsomes treated with 100 uM cinobufagin at 37 degC after 30 mins by UFLC-ESI-MS analysis in presence of NADPH-generating system; assay type: ADME; conditions: 0.5 h
# Procedure, shortened: (§1)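 Liver microsomes (0.3 mg protein/ml) incubated with 100 µM substrate at 37°C for 30 min, in 100 mM potassium phosphate pH 7.4 with NADPH-generating system (1 mM NADP+, 10 mM glucose 6-phosphate, 1 unit/ml G6PDH, 4 mM MgCl2). Acetonitrile ≤1% final. Stopped with ice-cold acetonitrile and centrifuged. Metabolites identified by UFLC-ESI-MS and quantified by UFLC-DAD at 294 nm against authentic standard curves.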
# Liver microsome [2] = assay: Drug level in beagle dog liver microsomes treated with 100 uM cinobufagin at 37 degC after 30 mins by UFLC-ESI-MS analysis in presence of NADPH-generating system; assay type: ADME, Canis lupus familiaris; conditions: 0.5 h; procedure, shortened: as §1
# Cytochrome P450 2E1 = Cytochrome P450 2E1 (Homo sapiens, UniProt P05181); assay: Drug level in human recombinant CYP2E1 expressed in insect cells coexpressing NADPH-P450 reductase measured per pmol of enzyme treated with 50 uM cinobufagin at 37 degC after 30 mins by UFLC-DAD-ESI-MS analysis; conditions: 0.5 h
# Sequence of Cytochrome P450 2E1 (P05181 whole entry): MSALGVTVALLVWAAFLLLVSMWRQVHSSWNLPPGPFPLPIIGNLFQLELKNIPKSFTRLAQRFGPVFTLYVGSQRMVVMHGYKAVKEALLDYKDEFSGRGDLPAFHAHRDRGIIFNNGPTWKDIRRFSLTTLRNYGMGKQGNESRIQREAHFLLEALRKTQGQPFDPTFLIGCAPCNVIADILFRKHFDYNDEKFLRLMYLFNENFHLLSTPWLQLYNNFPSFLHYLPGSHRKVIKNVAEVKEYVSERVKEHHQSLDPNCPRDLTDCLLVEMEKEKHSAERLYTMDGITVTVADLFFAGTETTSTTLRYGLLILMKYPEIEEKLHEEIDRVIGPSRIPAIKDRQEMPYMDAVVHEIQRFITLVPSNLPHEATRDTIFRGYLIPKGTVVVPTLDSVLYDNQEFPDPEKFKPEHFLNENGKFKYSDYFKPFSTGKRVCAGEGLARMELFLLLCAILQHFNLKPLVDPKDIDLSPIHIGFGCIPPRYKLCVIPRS
# Cytochrome P450 2B6 = target: T1, Cytochrome P450 2B6 (Homo sapiens, UniProt P20813); assay: Drug level in human recombinant CYP2B6 expressed in insect cells coexpressing NADPH-P450 reductase measured per pmol of enzyme treated with 50 uM cinobufagin at 37 degC after 30 mins by UFLC-DAD-ESI-MS analysis; conditions: 0.5 h
# T1 sequence (P20813 whole entry): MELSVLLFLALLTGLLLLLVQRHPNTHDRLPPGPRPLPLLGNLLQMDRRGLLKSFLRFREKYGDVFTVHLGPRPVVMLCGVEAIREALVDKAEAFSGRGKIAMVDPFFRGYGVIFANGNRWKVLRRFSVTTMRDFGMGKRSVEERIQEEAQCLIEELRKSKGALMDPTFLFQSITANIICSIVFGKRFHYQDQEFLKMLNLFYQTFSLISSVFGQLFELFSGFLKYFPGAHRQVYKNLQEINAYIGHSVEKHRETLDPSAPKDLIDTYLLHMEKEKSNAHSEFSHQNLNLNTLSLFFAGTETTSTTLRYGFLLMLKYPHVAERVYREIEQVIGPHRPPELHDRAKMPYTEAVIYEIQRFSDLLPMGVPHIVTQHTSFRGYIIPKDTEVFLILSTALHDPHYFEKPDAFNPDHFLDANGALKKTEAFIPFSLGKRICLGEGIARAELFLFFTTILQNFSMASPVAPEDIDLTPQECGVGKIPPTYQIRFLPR
# Cytochrome P450 2D6 = Cytochrome P450 2D6 (Homo sapiens, UniProt P10635); assay: Drug level in human recombinant CYP2D6 expressed in insect cells coexpressing NADPH-P450 reductase measured per pmol of enzyme treated with 50 uM cinobufagin at 37 degC after 30 mins by UFLC-DAD-ESI-MS analysis; conditions: 0.5 h
# Sequence of Cytochrome P450 2D6 (P10635 whole entry): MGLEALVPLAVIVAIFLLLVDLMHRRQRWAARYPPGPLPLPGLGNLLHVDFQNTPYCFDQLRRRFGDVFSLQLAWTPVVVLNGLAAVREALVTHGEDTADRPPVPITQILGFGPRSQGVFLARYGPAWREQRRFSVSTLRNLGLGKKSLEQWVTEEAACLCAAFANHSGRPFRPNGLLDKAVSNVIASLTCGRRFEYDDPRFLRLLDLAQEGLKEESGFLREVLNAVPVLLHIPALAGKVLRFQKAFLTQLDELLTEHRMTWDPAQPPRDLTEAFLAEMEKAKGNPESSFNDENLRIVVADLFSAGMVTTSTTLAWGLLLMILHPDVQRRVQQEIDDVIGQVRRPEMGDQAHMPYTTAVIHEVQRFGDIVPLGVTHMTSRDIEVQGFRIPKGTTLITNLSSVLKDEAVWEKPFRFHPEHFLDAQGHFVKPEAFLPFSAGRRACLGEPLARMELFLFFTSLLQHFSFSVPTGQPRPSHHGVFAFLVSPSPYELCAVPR
# Liver microsome [3] = assay: Retention time in Sprague-Dawley rat liver microsomes treated with 100 uM cinobufagin at 37 degC after 30 mins by UFLC-DAD-ESI-MS analysis; assay type: ADME; conditions: 0.5 h
# Procedure, shortened: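 Male Sprague-Dawley rat microsomes (0.3 mg/ml) were incubated with CB (100 µM) at 37°C for 30 min, with and without NADPH-generating system. Separation was on an ODS column at 40°C using an acetonitrile/0.5% formic acid water gradient at 0.4 ml/min, with DAD detection at 294 nm plus ESI-MS.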
# [4] = Drug metabolism in Swiss-Hauschka (ICR) mouse liver microsomes assessed as dihydroxylcinobufagin formation at 100 uM at 37 degC after 30 mins by UFLC-ESI-MS analysis in presence of NADPH-generating system; assay type: ADME; conditions: 0.5 h; procedure, shortened: as §1
# Liver microsome [5] = assay: Drug metabolism in human liver microsomes assessed as 1alpha-hydroxylcinobufagin formation at 100 uM at 37 degC after 30 mins […] in presence of 2.5 uM 8-methoxypsoralen CYP2A6 inhibitor; assay type: ADME; conditions: 0.5 h
# [6] = Drug metabolism in Colony-bred Chinese Bama minipig liver microsomes assessed as 1alpha-hydroxylcinobufagin formation per mg of protein at 100 uM at 37 degC after 30 mins by UFLC-ESI-MS analysis; assay type: ADME, Sus scrofa; conditions: pig, 0.5 h; procedure, shortened: as §1
# Liver microsome [7] = assay: Drug metabolism in human liver microsomes assessed as 1alpha-hydroxylcinobufagin formation at 100 uM […] by UFLC-ESI-MS analysis; assay type: ADME; conditions: 0.5 h, read-out: Km(app)
# Liver microsome [8] = assay: Ratio of Vmax/Km in beagle dog liver microsomes assessed as 5beta-hydroxylcinobufaginn formation at 100 uM […] by UFLC-ESI-MS analysis; assay type: ADME, Canis lupus familiaris; conditions: 0.5 h
# [9] = Drug metabolism in cynomolgus monkey liver microsomes assessed as 5beta-hydroxylcinobufagin formation at 100 uM at 37 degC after 30 mins by UFLC-ESI-MS analysis in presence of NADPH-generating system; assay type: ADME, Macaca fascicularis; conditions: 0.5 h; procedure, shortened: as §1
# [10] = Drug metabolism in Swiss-Hauschka (ICR) mouse liver microsomes assessed as 1alpha-hydroxylcinobufagin formation at 100 uM at 37 degC after 30 mins by UFLC-ESI-MS analysis; assay type: ADME; conditions: 0.5 h, read-out: Km(app); procedure, shortened: as §1
# Liver microsome [11] = assay: Drug metabolism in human liver microsomes assessed as 1alpha-hydroxylcinobufagin formation at 100 uM at 37 degC after 30 mins […] in presence of 10 uM furafylline CYP1A2 inhibitor; assay type: ADME; conditions: 0.5 h
# Liver microsome [12] = assay: Drug metabolism in human liver microsomes assessed as 1alpha-hydroxylcinobufagin formation at 100 uM at 37 degC after 30 mins […] in presence of 20 uM omeprazole CYP2C19 inhibitor; assay type: ADME; conditions: 0.5 h
# [13] = Drug metabolism in Swiss-Hauschka (ICR) mouse liver microsomes assessed as 5beta-hydroxylcinobufaginn formation per mg of protein at 100 uM at 37 degC after 30 mins by UFLC-ESI-MS analysis; assay type: ADME; conditions: 0.5 h; procedure, shortened: as §1
# Liver microsome [14] = assay: Drug metabolism in beagle dog liver microsomes assessed as 5beta-hydroxylcinobufagin formation at 100 uM at 37 degC after 30 mins by UFLC-ESI-MS analysis in presence of NADPH-generating system; assay type: ADME, Canis lupus familiaris; conditions: 0.5 h; procedure, shortened: as §1
# Liver microsome [15] = assay: Drug metabolism in human liver microsomes assessed as 1alpha-hydroxylcinobufagin formation at 100 uM at 37 degC after 30 mins […] in presence of 2 uM montelukast CYP2C8 inhibitor; assay type: ADME; conditions: 0.5 h
# Liver microsome [16] = assay: Drug metabolism in beagle dog liver microsomes assessed as 1alpha-hydroxylcinobufagin formation at 100 uM at 37 degC after 30 mins by UFLC-ESI-MS analysis in presence of NADPH-generating system; assay type: ADME, Canis lupus familiaris; conditions: 0.5 h; procedure, shortened: as §1
# [17] = Drug metabolism in Colony-bred Chinese Bama minipig liver microsomes assessed as 1alpha-hydroxylcinobufagin formation at 100 uM at 37 degC after 30 mins by UFLC-ESI-MS analysis in presence of NADPH-generating system; assay type: ADME, Sus scrofa; conditions: pig, 0.5 h; procedure, shortened: as §1
# [18] = Drug metabolism in Swiss-Hauschka (ICR) mouse liver microsomes assessed as 1alpha-hydroxylcinobufagin formation per mg of protein at 100 uM at 37 degC after 30 mins by UFLC-ESI-MS analysis; assay type: ADME; conditions: 0.5 h; procedure, shortened: as §1
# Liver microsome [19] = assay: Drug metabolism in human liver microsomes assessed as 5beta-hydroxylcinobufagin formation at 100 uM at 37 degC after 30 mins by […] in presence of 1 uM ketoconazole CYP3A4 inhibitor; assay type: ADME; conditions: 0.5 h
smiles,measurement,setting,value
CC(=O)O[C@H]1[C@H]2O[C@]23[C@@H]2CC[C@]4(O)C[C@@H](O)CC[C@]4(C)[C@H]2CC[C@]3(C)[C@H]1c1ccc(=O)oc1 [CINOBUFOTALIN],Drug metabolism,Liver microsome [1],metabolite_detected
same,Drug metabolism,Liver microsome [2],metabolite_detected
same,Drug metabolism,Cytochrome P450 2E1,< 0.01 pmol/min
same,Drug metabolism,Cytochrome P450 2B6,< 0.01 pmol/min
same,Drug metabolism,Cytochrome P450 2D6,< 0.01 pmol/min
same,Retention_time,Liver microsome [3],7.6 min
CC(=O)O[C@H]1[C@H]2O[C@]23[C@@H]2CC[C@@H]4C[C@@H](O)CC[C@]4(C)[C@H]2CC[C@]3(C)[C@H]1c1ccc(=O)oc1 [CINOBUFAGIN],Drug metabolism,[4],metabolite_detected
same,Drug metabolism,Liver microsome [5],metabolite_detected
same,Vmax,[6],0.25 nmol/min/mg
same,Km,Liver microsome [7],12.5 µM
same,Vmax/Km,Liver microsome [8],129.4 µL/min/mg
same,Drug metabolism,[9],metabolite_detected
same,Km,[10],14.1 µM
same,Drug metabolism,Liver microsome [11],metabolite_detected
same,Drug metabolism,Liver microsome [12],metabolite_detected
same,Vmax,[13],6.51 nmol/min/mg
same,Drug metabolism,Liver microsome [14],metabolite_detected
same,Drug metabolism,Liver microsome [15],metabolite_detected
same,Drug metabolism,Liver microsome [16],metabolite_detected
same,Drug metabolism,[17],metabolite_detected
same,Vmax,[18],8.39 nmol/min/mg
same,Drug metabolism,Liver microsome [19],metabolite_not_detected
CC(=O)O[C@H]1[C@H]2O[C@]23[C@@H]2CC[C@@H]4C[C@@H](O)C[C@H](O)[C@]4(C)[C@H]2CC[C@]3(C)[C@H]1c1ccc(=O)oc1,Drug metabolism,Liver microsome [1],metabolite_detected
same,Drug metabolism,Liver microsome [2],metabolite_detected
same,Drug metabolism,Cytochrome P450 2E1,< 0.01 pmol/min
same,Drug metabolism,Cytochrome P450 2B6,< 0.01 pmol/min
same,Drug metabolism,Cytochrome P450 2D6,< 0.01 pmol/min
same,Retention_time,Liver microsome [3],7.35 min
